Experiments:
[1] = Inhibition of TGF-beta expressed in human A549 cells assessed as luciferase activity after 4 hrs by Smad2/3 reporter assay; type: cell-based
How it was run: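 A549 human lung epithelial cells stably carrying a luciferase reporter driven by four tandem Smad2/3 binding sequences (p(SBE)4-Luc); cells given test compound together with TGF-β1 (2 ng/ml), cultured 4 h, then luciferase activity read by chemiluminescence (Steady Glo); IC50 values reported.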

[2] = molecular target: Proto-oncogene tyrosine-protein kinase Src (Homo sapiens, UniProt P12931); test: Inhibition of c-Src
Chain of Proto-oncogene tyrosine-protein kinase Src (P12931 2-536 limits assumed): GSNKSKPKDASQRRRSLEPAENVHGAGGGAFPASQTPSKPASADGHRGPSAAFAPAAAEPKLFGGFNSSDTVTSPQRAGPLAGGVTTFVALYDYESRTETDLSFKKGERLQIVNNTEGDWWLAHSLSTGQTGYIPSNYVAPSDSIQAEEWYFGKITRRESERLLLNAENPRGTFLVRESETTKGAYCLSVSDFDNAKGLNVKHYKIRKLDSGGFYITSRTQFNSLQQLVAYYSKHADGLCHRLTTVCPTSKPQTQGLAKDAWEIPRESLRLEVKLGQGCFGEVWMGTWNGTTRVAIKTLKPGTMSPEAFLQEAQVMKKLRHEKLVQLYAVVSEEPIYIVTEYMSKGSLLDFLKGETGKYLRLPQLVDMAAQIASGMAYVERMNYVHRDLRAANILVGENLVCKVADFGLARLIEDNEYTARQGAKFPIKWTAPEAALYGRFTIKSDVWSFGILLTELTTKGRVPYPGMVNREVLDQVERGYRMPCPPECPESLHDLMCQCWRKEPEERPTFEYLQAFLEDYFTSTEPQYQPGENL

[3] = Inhibition of TGF-beta mediated Smad2 phosphorylation in human A549 cells after 30 mins by Western blot; type: cell-based; details: A549, 0.5 h
TGF-beta receptor type-1 = molecular target: T1, TGF-beta receptor type-1 (Homo sapiens, UniProt P36897); test: Inhibition of ALK5 by filter binding assay
T1 sequence (P36897 whole entry): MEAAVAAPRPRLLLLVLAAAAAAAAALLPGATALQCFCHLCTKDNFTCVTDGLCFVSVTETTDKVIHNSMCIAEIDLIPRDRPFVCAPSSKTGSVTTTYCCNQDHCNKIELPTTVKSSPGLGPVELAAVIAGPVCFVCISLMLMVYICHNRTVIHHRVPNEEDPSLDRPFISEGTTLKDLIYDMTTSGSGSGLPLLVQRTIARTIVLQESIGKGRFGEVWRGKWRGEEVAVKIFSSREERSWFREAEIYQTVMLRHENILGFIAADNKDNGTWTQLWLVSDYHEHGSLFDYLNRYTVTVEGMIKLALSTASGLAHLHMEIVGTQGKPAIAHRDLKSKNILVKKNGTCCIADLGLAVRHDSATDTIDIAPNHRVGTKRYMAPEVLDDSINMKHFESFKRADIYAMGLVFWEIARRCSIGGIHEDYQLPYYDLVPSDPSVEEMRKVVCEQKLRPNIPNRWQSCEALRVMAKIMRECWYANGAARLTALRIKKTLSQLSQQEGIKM

Compound	IC50 [1] [nM]	also measured
COc1cc2nccc(Oc3ccc(C)cc3C(=O)c3ccco3)c2cc1OC	2700	
CCC(=O)c1cc(OC)ccc1Oc1ccnc2cc(OC)c(OC)cc12	1100	
CCCCc1ccc(Oc2ccnc3cc(OC)c(OC)cc23)c(C(C)=O)c1	2200	
COc1ccc(C(C)=O)c(Oc2ccnc3cc(OC)c(OC)cc23)c1	8800	
COc1cc2nccc(Oc3ccc(Br)cc3C(=O)c3ccccc3)c2cc1OC	3200	
COc1cc2nccc(Oc3ccccc3C(C)=O)c2cc1OC	> 10000	
COc1cc2nccc(Oc3ccc(F)cc3C(C)=O)c2cc1OC	3800	
COc1cc2nccc(Oc3cc(C)c(C)cc3C(=O)c3ccccc3)c2cc1OC	1400	
CCCOc1ccc(Oc2ccnc3cc(OC)c(OC)cc23)c(C(C)=O)c1	> 10000	
COc1ccc(C(=O)c2ccccc2)c(Oc2ccnc3cc(OC)c(OC)cc23)c1	4900	
COc1cc2nccc(Oc3ccc(C)cc3C(=O)N3CCCCC3)c2cc1OC	> 10000	
COc1cc2nccc(Oc3cc(C)ccc3C(C)=O)c2cc1OC	5500	
CCC(=O)c1ccc(OC)cc1Oc1ccnc2cc(OC)c(OC)cc12	1800	
COc1cc2nccc(Oc3ccc(C)cc3C(=O)c3ccc(C(C)(C)C)cc3)c2cc1OC	8500	
COc1cc2nccc(Oc3ccc(C)cc3C(=O)c3ccccc3)c2cc1OC	640	IC50 [2]: 1700 nM; IC50 [3]: 500 nM; IC50 (TGF-beta receptor type-1): 2700 nM
CCCc1ccc(Oc2ccnc3cc(OC)c(OC)cc23)c(C(C)=O)c1	540	

Compound	IC50 [1] [nM]	also measured
COc1ccc(Oc2ccnc3cc(OC)c(OC)cc23)c(C(C)=O)c1	590	
COc1cc2nccc(Oc3ccc(C)cc3C(=O)c3ccno3)c2cc1OC	2500	
COc1cc2nccc(Oc3cc(C)c(C)cc3C(C)=O)c2cc1OC	370	IC50 [2]: 13000 nM; IC50 [3]: 500 nM; IC50 (TGF-beta receptor type-1): 630 nM
CCOc1ccc(Oc2ccnc3cc(OC)c(OC)cc23)c(C(C)=O)c1	5600	
COc1cc2nccc(Oc3cc(C)c(Cl)cc3C(=O)c3ccccc3)c2cc1OC	2100	
COc1cc2nccc(Oc3ccc(Cl)cc3C(=O)c3ccccc3)c2cc1OC	2700	
COc1cc2nccc(Oc3ccccc3C(=O)c3ccccc3)c2cc1OC	4700	IC50 [2]: 4500 nM; IC50 (TGF-beta receptor type-1): 16000 nM
COc1cc2nccc(Oc3cc(C)c(Cl)cc3C(C)=O)c2cc1OC	420	
COc1cc2nccc(Oc3ccc(C)cc3C(=O)C3CCCC3)c2cc1OC	2200	
CCC(=O)c1cc(C)ccc1Oc1ccnc2cc(OC)c(OC)cc12	620	
COc1ccc(Oc2ccnc3cc(OC)c(OC)cc23)c(C(=O)c2ccccc2)c1	> 10000	
CCc1ccc(Oc2ccnc3cc(OC)c(OC)cc23)c(C(C)=O)c1	830	
COc1cc2nccc(Oc3ccc(C)cc3C=O)c2cc1OC	> 10000	
COc1cc(Oc2ccnc3cc(OC)c(OC)cc23)c(C(C)=O)cc1OC	> 10000	
COc1cc2nccc(Oc3ccc(C)cc3C(C)=O)c2cc1OC	2300	IC50 [2]: 8400 nM; IC50 (TGF-beta receptor type-1): 4400 nM

From ChEMBL document CHEMBL1150385, “Synthesis and evaluation of [2-(4-quinolyloxy)phenyl]methanone derivatives: novel selective inhibitors of transforming growth factor-beta kinase” (J Med Chem, 2008)
